Assay results pooled from the literature.
SLC22A8: Organic anion transporter 3 (SLC22A8, Homo sapiens, UniProt Q8TCC7)

The Km of CON=C(N)c1ccc(-c2ccc(-c3ccc(C(N)=NOC)cc3)o2)cc1 is reported as 3.2 µM (Cytochrome P450 4F3 (CYP4F3, Homo sapiens, UniProt Q08477); enzyme activity, substrate).
The Tmax of CN(C(=O)n1cnc(-c2ccc[n+]([O-])c2)c1)C1CCCCC1 is reported as 2 h (male cynomolgus monkey, plasma; oral, 0.3 mg/kg).
CC(C)n1cc(C#N)c2cc(-n3cc(C(=O)O)cn3)ccc21 gave an AUC(0-t) of 43700 ng·h/mL (human, plasma; oral, 200 mg, single dose, fed).
The tissue/plasma ratio of CC(C)(C)c1ccc(O)c(CN(Cc2cc(C(C)(C)C)ccc2O)C2CCC(NC(N)=O)CC2)c1 (stereo not shown) is reported as 0.79 (male C57BL/6 mouse, brain; intraperitoneal, 10 mg/kg, single dose).
O=C(O)CSc1nnc(Br)n1-c1ccc(C2CC2)c2ccccc12 has an inhibition of 64% (SLC22A8; transporter uptake, inhibitor, radiometric; 5 µM, 1 h, oocytes).
The AUC(0-inf) of COc1ccc([C@@H]2CN(C(=O)[C@@H](O)CO)C[C@@]2(C)[C@@H](C)O)cc1OC1CN(c2ccc(C)cn2)C1 is reported as 4090 ng·h/mL (human, plasma; oral, 20 mg, single dose, healthy volunteers).
CCCCNc1cc(C(=O)O)cc(S(N)(=O)=O)c1Oc1ccccc1 has an inhibition of 97% (SLC22A8; transporter uptake, inhibitor, radiometric; 200 µM, 1 h, oocytes).
CCc1nc2c(C)cc(N3CCN(CC(=O)N4CC(O)C4)CC3)cn2c1N(C)c1nc(-c2ccc(F)cc2)c(C#N)s1 has an AUC(0-inf) of 168000 ng·h/mL (human, plasma; oral, 1500 mg, single dose, fed, healthy volunteers).
CC(C)(O)c1ccccc1-c1ccc2[nH]c(/C=C/c3ccc(C(F)(F)F)cc3)nc2c1 has an AUC(0-t) of 971 ng·h/mL (male human, plasma; oral, 5 mg, single dose, fasted, healthy volunteers).
CC(=O)O[C@H]1C(=O)[C@@]2(C)[C@H]([C@H](OC(=O)c3ccccc3)[C@]3(O)C[C@H](OC(=O)[C@H](O)[C@@H](NC(=O)c4ccccc4)c4ccccc4)C(C)=C1C3(C)C)[C@]1(OC(C)=O)CO[C@@H]1C[C@@H]2O has an IC50 of 28.2 µM (Bel-7402; cell growth or viability, MTT; 48 h).
